The source made the active and inactive calls. No cut-off for these calls is given here.
Experiments:
Leishmania donovani = experiment: Antileishmanial activity against promastigote form of Leishmania donovani S1 Sudan assessed as reduction in parasite growth incubated for 72 hrs by alamar blue assay; type: functional, organism-based
Outline: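 S1 Sudan promastigotes kept at 26 °C in RPMI-1640 (no bicarbonate or pyruvate) with 10% FBS, subcultured twice weekly. Compounds added to promastigotes at 2 × 10^6 cells per mL at final 40, 8 and 1.6 μg mL−1, 72 h at 26 °C. Growth read by Alamar blue. IC50 from non-linear dose–response logistic regression. Triplicate. Pentamidine and amphotericin B standards.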

[1] = test system: Mycobacterium tuberculosis; experiment: Antitubercular activity against Mycobacterium tuberculosis H37Rv assessed as reduction in microbial growth incubated for 5 to 7 days by inverted plate count method; type: functional; conditions: time 5-7 day
[2] = test system: Mycobacterium tuberculosis; experiment: Antitubercular activity against Mycobacterium tuberculosis H37Rv assessed as reduction in microbial growth incubated; type: functional
Outline: (§1)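 Two-fold serial dilution in Middlebrook 7H9-ADS-Gly broth, final concentrations 20 down to 1.25 μM, from DMSO stocks. Inoculated with about 10^6 CFU of mid-log H37Rv, incubated 37 °C for five days. Turbidity recorded visually, then MTT added. MIC is the lowest concentration preventing growth (yellow colour). Three biological repeats, each in technical duplicate; rifampicin control.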

Vero = experiment: Cytotoxicity against African green monkey Vero cells assessed as reduction in cell viability incubated for 48 hrs by neutral red assay; type: cell-based; conditions: Chlorocebus sabaeus
Outline: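 Vero cells grown in MEM with 10% heat-inactivated FCS, 0.15% NaHCO3, penicillin and streptomycin at 37 °C, 5% CO2. Seeded at 25 000 cells per well, 24 h, then compound for 48 h. Viable cells by neutral red uptake. IC50 from log plots of growth inhibition against concentration. Doxorubicin positive control, DMSO vehicle control. Top concentration 20 μM.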

[3] = molecular target: T1, Enoyl-[acyl-carrier-protein] reductase [NADH] (Mycobacterium tuberculosis) (UniProt P9WGR1); experiment: Inhibition of Mycobacterium tuberculosis InhA at 50 uM using DD-CoA as substrate relative to control
T1 sequence (whole entry): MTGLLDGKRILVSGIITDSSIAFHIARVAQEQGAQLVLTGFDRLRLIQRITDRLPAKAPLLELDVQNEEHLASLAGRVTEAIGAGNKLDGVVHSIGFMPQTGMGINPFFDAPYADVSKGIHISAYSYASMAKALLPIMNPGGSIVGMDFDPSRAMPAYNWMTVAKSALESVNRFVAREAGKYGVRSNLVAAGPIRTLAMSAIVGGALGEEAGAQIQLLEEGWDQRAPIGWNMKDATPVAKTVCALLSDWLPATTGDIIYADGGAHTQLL
Outline: (§2)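 Wild-type InhA (100 nM) starts the reaction with 25 μM trans-2-dodecenoyl-CoA and 250 μM NADH in 30 mM PIPES, 150 mM NaCl, pH 6.8. Compound is present at a fixed 40 or 50 μM. Initial velocity is compared with a no-inhibitor control and expressed as percent inhibition.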

[4] = test system: Mycobacterium tuberculosis; experiment: Antitubercular activity against Mycobacterium tuberculosis H37Rv assessed as reduction in microbial growth incubated for 5 days by visual inspection method; type: functional; conditions: 120 h, time 5 day; outline: as §1
[5] = Lipophilicity, log P of the compound; type: physicochemical; conditions: octanol/water
[6] = molecular target: T1, Enoyl-[acyl-carrier-protein] reductase [NADH] (Mycobacterium tuberculosis); experiment: Inhibition of Mycobacterium tuberculosis InhA at 40 uM using DD-CoA as substrate relative to control; outline: as §2
[7] = molecular target: T1, Enoyl-[acyl-carrier-protein] reductase [NADH] (Mycobacterium tuberculosis); experiment: Inhibition of recombinant Mycobacterium tuberculosis InhA expressed in Escherichia coli BL21 using DD-CoA as substrate by UV-Vis spectrophotometry; conditions: time 5.0 min
[8] = test system: Mycobacterium tuberculosis; experiment: Antitubercular activity against Mycobacterium tuberculosis H37Rv assessed as reduction in microbial growth incubated for 1 week by MTT assay; type: functional; conditions: 168 h, time 1 weeks

Work on `C[C@@H]1[C@H](O)[C@@H](C)/C=C/C=C/C=C/C=C/C=C/C=C/C=C/[C@H](O[C@@H]2O[C@H](C)[C@@H](O)[C@H](N)[C@@H]2O)C[C@@H]2O[C@](O)(C[C@@H](O)C[C@@H](O)[C@H](O)CC[C@@H](O)C[C@@H](O)CC(=O)O[C@H]1C)C[C@H](O)[C@H]2C(=O)O` [AMPHOTERICIN B] yielded an IC50 (Leishmania donovani) of 0.11 µM.

`CCCCCCCCc1ccc(Oc2ccccc2)c(O)c1` showed an MIC [1] of 1.9 µM.

`CCc1cn(Cc2ccc(Oc3ccccc3C)c(O)c2)nn1` gave an MIC [2] of 3.9 µM.

`Cc1ccccc1Oc1ccc(Cn2cc(-c3ccccc3)nn2)cc1O` gave an MIC [2] of no more than 11.1 µM.

For `CCCCCc1cn(Cc2ccccc2O)nn1`, the IC50 (Vero) was greater than 20 µM, the inhibition [3] was “inactive” and the IC50 (Leishmania donovani) was greater than 60 µM. For the same compound, the MIC99 [4] was 20 µM.

Compound `CCCCCCCCCCCCCn1cc(COc2ccccc2O)nn1` has a logP [5] of 5.67, an IC50 (Vero) greater than 20 µM and an inhibition [6] of 63%. It also gave an IC50 (Leishmania donovani) of 13.4 µM and an MIC99 [4] greater than 100 µM.

In the case of `Oc1ccccc1Cn1cc(-c2ccccc2)nn1`, the IC50 (Vero) is reported as greater than 20 µM, the inhibition [3] is reported as “inactive” and the IC50 (Leishmania donovani) is reported as greater than 60 µM. It also gave an MIC99 [4] of 20 µM.

For `CC(C)=CCC/C(C)=C/Cn1cc(COc2ccccc2O)nn1`, the IC50 (Vero) was greater than 20 µM, the inhibition [6] was “inactive” and the IC50 (Leishmania donovani) was 51.9 µM. It also gave an MIC99 [4] greater than 100 µM.

Work on `Oc1cc(Cl)ccc1Oc1ccc(Cl)cc1Cl` [TRICLOSAN] yielded an MIC99 [4] of 43 µM.

In the case of `CC(C)=CCC/C(C)=C\Cn1cc(COc2ccccc2O)nn1`, the IC50 (Vero) is reported as greater than 20 µM, the inhibition [6] is reported as 85% and the IC50 (Leishmania donovani) is reported as 55 µM. For the same compound, the MIC99 [4] was greater than 100 µM.

For `CCCc1cn(Cc2ccccc2O)nn1`, the IC50 (Vero) was greater than 20 µM, the inhibition [3] was 92% and the IC50 (Leishmania donovani) was greater than 60 µM. It also gave an MIC99 [4] of 20 µM.

With `CCc1cn(Cc2ccc(Oc3ccccc3C#N)c(O)c2)nn1` the MIC [2] was 2.02 µM.

For `CCCCCc1c(CO)nnn1Cc1ccc2ccccc2c1`, the IC50 (Vero) was greater than 20 µM, the inhibition [3] was “inactive” and the IC50 (Leishmania donovani) was 31.4 µM. It also gave an MIC99 [4] greater than 100 µM.

With `CCCCc1cn(Cc2ccc(Oc3ccc(Cl)cc3O)c(Cl)c2)nn1` the inhibition [7] was 98% and the MIC [8] was 1.5 µM.
